ChEMBL document CHEMBL1122715, “beta-Lapachone: synthesis of derivatives and activities in tumor models” (1984)
Values after ≈ are worked out from the molar mass of the structure shown.

Key:
[1] = system: Rauscher murine leukemia virus; test: In vitro inhibition of RNA dependent DNA polymerase of Rauscher leukemia virus (RLV); assay type: functional; conditions: read-out: ED50
Procedure, shortened: (§1)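 Reverse transcriptase activity assayed with poly(rA)·oligo(dT) or poly(rC)·oligo(dG) template-primer (20 μg/mL) and [³H]dTTP or [³H]dGTP substrate (20 μM, […]); inhibition read as loss of labelled nucleotide incorporation.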

[2] = system: Avian myeloblastosis virus; test: In vitro inhibition of RNA dependent DNA polymerase of Avian myeloblastosis virus (AMV); assay type: functional; conditions: read-out: ED50; procedure, shortened: as §1
Mus musculus = test: Maximum tolerated dose (MTD, po) in uninfected NMRI mice

Compound | EC50 [1] | EC50 [2] | MTD (Mus musculus)
CC1(c2ccccc2)CCC2=C(O1)c1ccccc1C(=O)C2=O (stereo unspecified) | 2 µg/mL (≈ 6.57 µM) | 2 µg/mL (≈ 6.57 µM) | >2500 mg/kg
CCC1(CC)CCC2=C(O1)c1ccccc1C(=O)C2=O |  | 2 µg/mL (≈ 7.4 µM) | 2500 mg/kg
O=C1C(=O)c2ccccc2C2=C1CCC1(CCCCCC1)O2 |  | 15 µg/mL (≈ 50.6 µM) | 
COc1cc2c(cc1OC)C1=C(CCC(C)(C)O1)C(=O)C2=O |  | 5 µg/mL (≈ 16.5 µM) | >1250 mg/kg
CCC1(C)CCC2=C(O1)c1ccccc1C(=O)C2=O (stereo unspecified) |  | < 2 µg/mL | 125 mg/kg
CC1(C)CCC2=C(O1)c1ccc(Cl)cc1C(=O)C2=O |  |  | >2500 mg/kg
O=C1C(=O)c2ccccc2C2=C1CCC1(CCCCC1)O2 |  | 3 µg/mL (≈ 10.6 µM) | >2500 mg/kg
O=C1C(=O)c2ccccc2C2=C1CCC(c1ccccc1)O2 (stereo unspecified) |  | < 2 µg/mL | >2500 mg/kg
O=C1C(=O)c2ccccc2C2=C1CCC1(CCCC1)O2 |  | 3 µg/mL (≈ 11.2 µM) | >2500 mg/kg
Cc1ccc2c(c1)C(=O)C(=O)C1=C2OC(C)(C)CC1 |  |  | >2500 mg/kg
CC1(C)CCC2=C(O1)c1ccccc1C(=O)C2=O [LAPACHONE] | < 2 µg/mL | < 2 µg/mL | 1250 mg/kg
